ChEMBL document CHEMBL1255441, “Pharmacokinetics of cefotaxime and desacetylcefotaxime in infants during extracorporeal membrane oxygenation” (Antimicrob Agents Chemother, 2010)

What was measured:
Assay type in all cases: ADME, organism-based
Design in all cases: dose 50 mg/kg, route intravenous
[1] = Clearance in infant during extracorporeal membrane oxygenation at 50 mg/kg, iv dosed 2 to 3 times per day as bolus dose; conditions: human, in vivo
Outline: (§1)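 Infants on ECMO (n=37; PNA 0.67–199 days; 2.0–6.2 kg). Cefotaxime given as an IV bolus (≤3 min) into the extracorporeal line after the oxygenator. Dosing: 50 mg/kg b.i.d. for PNA <1 week, 50 mg/kg t.i.d. for 1–4 weeks, 37.5 mg/kg q.i.d. for >4 weeks. Routine venous circuit samples (EDTA), including post-decannulation up to 24 h. Cefotaxime and desacetyl metabolite measured by LC-MS (LOQ 0.2 mg/liter). One-compartment NONMEM population model.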

Homo sapiens [2] = test: Volume of distribution in infant during extracorporeal membrane oxygenation assessed as desacetylcefotaxime at 50 mg/kg, iv dosed 2 to 3 times per day as bolus dose; conditions: in vivo; outline: as §1
Homo sapiens [3] = test: Clearance in infant during extracorporeal membrane oxygenation assessed as desacetylcefotaxime at 50 mg/kg, iv dosed 2 to 3 times per day as bolus dose; conditions: in vivo; outline: as §1
Homo sapiens [4] = test: Clearance in infant weighing 2 to 6.2 kg weight assessed as desacetylcefotaxime at 50 mg/kg, iv dosed 2 to 3 times per day as bolus dose; conditions: in vivo; outline: as §1
[5] = Volume of distribution in infant during extracorporeal membrane oxygenation at 50 mg/kg, iv dosed 2 to 3 times per day as bolus dose; conditions: human, in vivo; outline: as §1
[6] = Clearance in infant weighing 2 to 6.2 kg weight after extracorporeal membrane oxygenation at 50 mg/kg, iv dosed 2 to 3 times per day as bolus dose; conditions: human, in vivo; outline: as §1
[7] = Clearance in infant weighing 2 to 6.2 kg weight during extracorporeal membrane oxygenation at 50 mg/kg, iv dosed 2 to 3 times per day as bolus dose; conditions: human, in vivo; outline: as §1
Homo sapiens [8] = test: Elimination half life in infant weighing 2 to 6.2 kg weight during extracorporeal membrane oxygenation assessed as desacetylcefotaxime at 50 mg/kg, iv dosed 2 to 3 times per day as bolus dose; conditions: in vivo; outline: as §1
[9] = Elimination half life in infant weighing 2 to 6.2 kg weight during extracorporeal membrane oxygenation at 50 mg/kg, iv dosed 2 to 3 times in a day bolus dose; conditions: human, in vivo, read-out: beta t1/2 (converted); outline: as §1
Homo sapiens [10] = test: Clearance in infant weighing 2 to 6.2 kg weight after extracorporeal membrane oxygenation assessed as desacetylcefotaxime at 50 mg/kg, iv dosed 2 to 3 times per day as bolus dose; conditions: in vivo; outline: as §1
[11] = Clearance in infant weighing 2 to 6.2 kg weight at 50 mg/kg, iv dosed 2 to 3 times per day as bolus dose; conditions: human, in vivo; outline: as §1
[12] = Clearance in infant weighing 2 to 6.2 kg weight after extracorporeal membrane oxygenation at 50 mg/kg, iv dosed 2 to 3 times per day as bolus dose measured after 72 hrs; conditions: human, in vivo; outline: as §1
Homo sapiens [13] = test: Clearance in infant weighing 2 to 6.2 kg weight after extracorporeal membrane oxygenation assessed as desacetylcefotaxime at 50 mg/kg, iv dosed 2 to 3 times per day as bolus dose measured after 72 hrs; conditions: in vivo; outline: as §1

SMILES: CO/N=C(\C(=O)N[C@@H]1C(=O)N2C(C(=O)O)=C(COC(C)=O)CS[C@H]12)c1csc(N)n1 [CEFOTAXIME]
- clearance [1]: 6 mL/min
- Vd (Homo sapiens [2]): 11 L
- CL (Homo sapiens [3]): 1.46 L/h
- CL (Homo sapiens [4]): 1.37 L/h
- Vd [5]: 1.82 L
- clearance [6]: 3.67 mL/min
- clearance [7]: 4.33 mL/min
- beta t1/2 (Homo sapiens [8]): 0.8 h
- half-life [9]: 1.6 h
- CL (Homo sapiens [10]): 0.18 L/h
- clearance [11]: 5 mL/min
- clearance [12]: 6.67 mL/min
- CL (Homo sapiens [13]): 1.38 L/h
